The text below walks through data of paper PMC2889672 (Biochemistry, 2010).

In experiment [1] the target is T1, S. pneumoniae UPPS (Streptococcus pneumoniae serotype 4, UniProt Q97SR4).
T1 sequence (Q97SR4 1-252): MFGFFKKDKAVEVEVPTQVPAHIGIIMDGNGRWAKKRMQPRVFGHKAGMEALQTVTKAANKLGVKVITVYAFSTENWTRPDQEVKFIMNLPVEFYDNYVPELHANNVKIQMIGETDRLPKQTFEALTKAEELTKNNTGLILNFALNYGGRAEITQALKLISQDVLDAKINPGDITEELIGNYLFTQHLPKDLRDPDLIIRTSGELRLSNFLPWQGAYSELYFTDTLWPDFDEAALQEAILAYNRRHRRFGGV
Briefly: Photo-cross-linking with Photo-probe and mass spectrometry. It is filed as binding. Conditions: 30 μM UPPS, 30 μM Photo-probe, UV 350 nm 10 min.

In experiment [2] the target is T1, S. pneumoniae UPPS. In words: Biomol Green assay of UPPS activity. It is filed as biochemical. A digest of the protocol: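 His-tagged S. pneumoniae UPPS expressed in E. coli BL21(DE3) and purified by Ni-NTA and size exclusion, then mixed 1:2 (w/v) with liposomes of total E. coli lipid extract. Released phosphate quantified with Biomol Green reagent.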
For experiment [3], the target named is T1, S. pneumoniae UPPS. Briefly: Protein fluorescence binding experiments. Conditions: excitation 285 nm; 1 μM UPPS, 5 μM compound. A digest of the protocol: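 Intrinsic protein fluorescence: emission scanned 300−500 nm at excitation 285 nm. Buffer: 100 mM HEPES pH 7.3, 0.5 mM MgCl2, 50 mM KCl, 1.25% DMSO. Test compound (final 5 μM) preincubated 15 min with UPPS (final 1 μM) before adding FsPP (15 μM), IsPP (40 μM) or both. Spectra are averages of two scans.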

Consider `O=C(Nc1ccc(C(=O)c2ccccc2)cc1)C1=C(O)C(CCc2ccccc2)NC1=O` (stereo not shown) [Photo-probe, N-(4-Benzoylphenyl)-4-hydroxy-2-oxo-5-phenethyl-2,5-dihydro-1H-pyrrole-3-carboxamide], for which the “binding to and modification of UPPS in the absence of substrate” value on S. pneumoniae UPPS [1] was “bound to and modified UPPS”. Further, half-maximal inhibition against S. pneumoniae UPPS [2] (IC50) required 630 nM.
As to `CC1(Cc2ccccc2)NC(=O)C(C(=O)Nc2ccc(C3CCCCC3)cc2)=C1O` (stereo not shown) [compound 1, 5-benzyl-4-hydroxy-5-methyl-2-oxo-2,5-dihydro-1H-pyrrole-3-carboxylic acid (4-cyclohexylphenyl)amide], the “change of intrinsic fluorescence of S. pneumoniae UPPS upon addition of compound” value at S. pneumoniae UPPS [3] was “increased”. The IC50 on S. pneumoniae UPPS [2] came to 450 nM.
